Assays:
[1] = target: T1, Kappa-type opioid receptor (Homo sapiens, UniProt P41145); experiment: Binding affinity for […] [3H]diprenorphine against human Opioid receptor kappa expressed in chinese hamster ovary cells (CHO cells); assay type: cell-based
Summary of the method: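 Competitive displacement of [3H]diprenorphine binding to membranes from CHO cells stably transfected with human KOR; compounds were first screened at a single concentration.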

[2] = target: T1, Kappa-type opioid receptor; experiment: Percent maximal response in enhanced [35S]GTP-gamma-S, binding to human Opioid receptor kappa expressed in CHO cells relative to U50,488H; assay type: functional, cell-based
Summary of the method: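 Agonist stimulation of [35S]GTPγS binding to membranes of CHO-hKOR cells; efficacy is maximal response expressed as % of that of U50,488H; means of at least three independent experiments run in duplicate.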

[3] = target: T1, Kappa-type opioid receptor; experiment: Concentration required to enhance [35S]GTP-gamma-S, binding to human Opioid receptor kappa expressed in CHO cells; assay type: functional, cell-based
Summary of the method: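 [35S]GTPγS binding to membranes of CHO cells stably expressing human KOR; EC50 for agonist-stimulated enhancement of binding; means of at least three independent experiments run in duplicate.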

T1 sequence (P41145 whole entry): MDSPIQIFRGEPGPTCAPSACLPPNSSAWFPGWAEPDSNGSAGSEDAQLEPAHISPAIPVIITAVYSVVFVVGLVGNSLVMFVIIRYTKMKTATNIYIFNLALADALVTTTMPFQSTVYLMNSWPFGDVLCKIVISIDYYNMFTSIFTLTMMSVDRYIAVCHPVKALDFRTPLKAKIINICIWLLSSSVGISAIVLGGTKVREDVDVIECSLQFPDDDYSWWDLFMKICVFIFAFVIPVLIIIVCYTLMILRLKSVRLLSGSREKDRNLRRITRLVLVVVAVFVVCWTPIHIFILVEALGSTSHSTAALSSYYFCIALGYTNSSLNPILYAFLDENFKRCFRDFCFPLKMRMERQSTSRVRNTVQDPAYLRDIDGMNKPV

CCCCCOC(=O)[C@@H]1C[C@H](OC(C)=O)C(=O)[C@H]2[C@@]1(C)CC[C@H]1C(=O)O[C@H](c3ccoc3)C[C@]21C
Ki [1]: > 1000 nM

CC(=O)O[C@H]1C[C@@H](C(=O)NCC(=O)OCc2ccccc2)[C@]2(C)CC[C@H]3C(=O)O[C@H](c4ccoc4)C[C@]3(C)[C@H]2C1=O
Ki [1]: 470 nM
Efficacy [2]: 105%
EC50 [3]: 227 nM

CC(=O)O[C@H]1C[C@@H](C(=O)NCCc2ccccc2)[C@]2(C)CC[C@H]3C(=O)O[C@H](c4ccoc4)C[C@]3(C)[C@H]2C1=O
Ki [1]: > 1000 nM

CCOC(=O)[C@@H]1C[C@H](OC(C)=O)C(=O)[C@@H]2[C@@]3(C)C[C@@H](c4ccoc4)OC(=O)[C@H]3CC[C@]21C
Ki [1]: > 1000 nM

CC(=O)O[C@H]1C[C@@H](C(=O)N2CCCC2C(=O)OCc2ccccc2)[C@]2(C)CC[C@@H]3C(=O)O[C@H](c4ccoc4)C[C@]3(C)[C@H]2C1=O (some centres undefined)
Ki [1]: > 1000 nM

CC(=O)O[C@H]1C[C@@H](C(=O)NN2CCC(C)CC2)[C@]2(C)CC[C@H]3C(=O)O[C@H](c4ccoc4)C[C@]3(C)[C@H]2C1=O
Ki [1]: > 1000 nM

C#CCCOC(=O)[C@@H]1C[C@H](OC(C)=O)C(=O)[C@H]2[C@@]1(C)CC[C@H]1C(=O)O[C@H](c3ccoc3)C[C@]21C
Ki [1]: > 1000 nM

CC(=O)O[C@H]1C[C@@H](C(=O)NCCC#N)[C@]2(C)CC[C@H]3C(=O)O[C@H](c4ccoc4)C[C@]3(C)[C@H]2C1=O
Ki [1]: > 1000 nM

CCCCOC(=O)[C@@H]1C[C@H](OC(C)=O)C(=O)[C@H]2[C@@]1(C)CC[C@H]1C(=O)O[C@H](c3ccoc3)C[C@]21C
Ki [1]: > 1000 nM

CC(=O)O[C@H]1C[C@@H](C(=O)N2CCCC2C(=O)OCc2ccccc2)[C@]2(C)CC[C@H]3C(=O)O[C@H](c4ccoc4)C[C@]3(C)[C@H]2C1=O (some centres undefined)
Ki [1]: 210 nM
Efficacy [2]: 100%
EC50 [3]: 348 nM

CC(=O)O[C@H]1C[C@@H](C(=O)NCCO)[C@]2(C)CC[C@H]3C(=O)O[C@H](c4ccoc4)C[C@]3(C)[C@H]2C1=O
Ki [1]: > 1000 nM

CC(=O)O[C@H]1C[C@@H](C(=O)NC(CO)C(=O)OCc2ccccc2)[C@]2(C)CC[C@H]3C(=O)O[C@H](c4ccoc4)C[C@]3(C)[C@H]2C1=O (some centres undefined)
Ki [1]: > 1000 nM

CC(=O)O[C@H]1C[C@@H](C(=O)NC2CC2)[C@]2(C)CC[C@H]3C(=O)O[C@H](c4ccoc4)C[C@]3(C)[C@H]2C1=O
Ki [1]: > 1000 nM

CC(=O)O[C@H]1C[C@@H](C(=O)NC(C)C(=O)OCc2ccccc2)[C@]2(C)CC[C@H]3C(=O)O[C@H](c4ccoc4)C[C@]3(C)[C@H]2C1=O (some centres undefined)
Ki [1]: 26.9 nM
Efficacy [2]: 95%
EC50 [3]: 46.7 nM

CC(=O)O[C@H]1C[C@@H](C(=O)NC2CC2)[C@]2(C)CC[C@@H]3C(=O)O[C@H](c4ccoc4)C[C@]3(C)[C@H]2C1=O
Ki [1]: 475 nM
Efficacy [2]: 95%
EC50 [3]: 840 nM

CC(=O)O[C@H]1C[C@@H](C(=O)NN2CCOCC2)[C@]2(C)CC[C@H]3C(=O)O[C@H](c4ccoc4)C[C@]3(C)[C@H]2C1=O
Ki [1]: > 1000 nM

CC(=O)O[C@H]1C[C@@H](C(=O)O)[C@]2(C)CC[C@@H]3C(=O)O[C@H](c4ccoc4)C[C@]3(C)[C@H]2C1=O
Ki [1]: 48.6 nM
Efficacy [2]: 94%
EC50 [3]: 74.1 nM

C=CCOC(=O)[C@@H]1C[C@H](OC(C)=O)C(=O)[C@H]2[C@@]1(C)CC[C@H]1C(=O)O[C@H](c3ccoc3)C[C@]21C
Ki [1]: > 1000 nM

C#CCCCOC(=O)[C@@H]1C[C@H](OC(C)=O)C(=O)[C@H]2[C@@]1(C)CC[C@H]1C(=O)O[C@H](c3ccoc3)C[C@]21C
Ki [1]: 201 nM
Efficacy [2]: 104%
EC50 [3]: 224 nM

CC(=O)O[C@H]1C[C@@H](C(=O)NCC(=O)OCc2ccccc2)[C@]2(C)CC[C@@H]3C(=O)O[C@H](c4ccoc4)C[C@]3(C)[C@H]2C1=O
Ki [1]: > 1000 nM

COCOC(=O)[C@@H]1C[C@H](OC(C)=O)C(=O)[C@@H]2[C@@]3(C)C[C@@H](c4ccoc4)OC(=O)[C@H]3CC[C@]21C
Ki [1]: 110 nM
Efficacy [2]: 102%
EC50 [3]: 191 nM

CCCOC(=O)[C@@H]1C[C@H](OC(C)=O)C(=O)[C@H]2[C@@]1(C)CC[C@H]1C(=O)O[C@H](c3ccoc3)C[C@]21C
Ki [1]: > 1000 nM

CC(=O)O[C@H]1C[C@@H](C(=O)OCc2ccccc2)[C@]2(C)CC[C@H]3C(=O)O[C@H](c4ccoc4)C[C@]3(C)[C@H]2C1=O
Ki [1]: > 1000 nM

CCOC(=O)[C@@H]1C[C@H](OC(C)=O)C(=O)[C@H]2[C@@]1(C)CC[C@H]1C(=O)O[C@H](c3ccoc3)C[C@]21C
Ki [1]: 28.5 nM
Efficacy [2]: 110%
EC50 [3]: 94.4 nM

CCCCCCCCOC(=O)[C@@H]1C[C@H](OC(C)=O)C(=O)[C@H]2[C@@]1(C)CC[C@H]1C(=O)O[C@H](c3ccoc3)C[C@]21C
Ki [1]: > 1000 nM

CC(=O)O[C@H]1C[C@@H](C(=O)NCc2ccccc2)[C@]2(C)CC[C@H]3C(=O)O[C@H](c4ccoc4)C[C@]3(C)[C@H]2C1=O
Ki [1]: > 1000 nM

C#CCCCOC(=O)[C@@H]1C[C@H](OC(C)=O)C(=O)[C@@H]2[C@@]3(C)C[C@@H](c4ccoc4)OC(=O)[C@H]3CC[C@]21C
Ki [1]: > 1000 nM

COCOC(=O)[C@@H]1C[C@H](OC(C)=O)C(=O)[C@H]2[C@@]1(C)CC[C@H]1C(=O)O[C@H](c3ccoc3)C[C@]21C
Ki [1]: 99.6 nM
Efficacy [2]: 105%
EC50 [3]: 58.2 nM

CC(=O)O[C@H]1C[C@@H](C(=O)NC(Cc2c[nH]cn2)C(=O)OCc2ccccc2)[C@]2(C)CC[C@H]3C(=O)O[C@H](c4ccoc4)C[C@]3(C)[C@H]2C1=O (some centres undefined)
Ki [1]: > 1000 nM

CC(=O)O[C@H]1C[C@@H](C(=O)NC(C)C(=O)OCc2ccccc2)[C@]2(C)CC[C@@H]3C(=O)O[C@H](c4ccoc4)C[C@]3(C)[C@H]2C1=O (some centres undefined)
Ki [1]: > 1000 nM

CC(=O)O[C@H]1C[C@@H](C(=O)O)[C@]2(C)CC[C@H]3C(=O)O[C@H](c4ccoc4)C[C@]3(C)[C@H]2C1=O
Ki [1]: > 1000 nM
